{"source": "ChEMBL document CHEMBL2390884", "about": "“Design, synthesis and antiproliferative activity studies of novel 1,2,3-triazole-dithiocarbamate-urea hybrids” (Eur J Med Chem, 2013)", "key": {"MGC-803 [1]": {"tested_on": "MGC-803", "test": "Cell cycle arrest in human MGC803 cells assessed as accumulation at G2/M phase at 0.5 uM after 12 hrs by propidium iodide staining-based flow cytometry", "type": "functional", "how_it_was_run": "(§1)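 Exponentially growing MGC-803 cells (5×10^5) treated at 0, 0.25, 0.5 or 1.0 µmol/L for 12 or 24 h; cells collected, fixed in ice-cold 70% ethanol, treated with buffer containing RNAse A and 0.1% Triton X-100, stained with PI; DNA content analysed by flow cytometry to give percentages of cells in G1, S and G2/M phases.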"}, "MGC-803 [2]": {"tested_on": "MGC-803", "test": "Induction of apoptosis in human MGC803 cells assessed as chromatin condensation at 0.25 to 1 uM after 12 hrs by Hoechst 33258 staining-based fluorescence microscopy", "type": "functional, cell-based", "how_it_was_run": "(§2)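 MGC-803 cells seeded at 8×10^3 cells/well, treated 12 h at 0, 0.25, 0.5 or 1.0 µmol/L; cells collected, fixed, stained 20 min with Hoechst 33258, washed with PBS; nuclear shrinkage, chromatin condensation, intense fluorescence and fragmentation scored by fluorescence microscopy.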"}, "MGC-803 [3]": {"tested_on": "MGC-803", "test": "Induction of apoptosis in human MGC803 cells assessed as necrotic cells at 0.5 uM after 12 hrs by AnnexinV-FITC/propidium iodide staining-based flow cytometry (reference value: 2.4 %)", "type": "functional"}, "MGC-803 [4]": {"tested_on": "MGC-803", "test": "Cell cycle arrest in human MGC803 cells assessed as accumulation at G2/M phase at 0.25 to 1 uM by propidium iodide staining-based flow cytometry", "type": "functional", "details": "TDE = time-dependent effect", "how_it_was_run": "as §1"}, "MGC-803 [5]": {"tested_on": "MGC-803", "test": "Cell cycle arrest in human MGC803 cells assessed as accumulation at G2/M phase at 0.25 uM after 12 hrs by propidium iodide staining-based flow cytometry", "type": "functional", "how_it_was_run": "as §1"}, "MGC-803 [6]": {"tested_on": "MGC-803", "test": "Induction of apoptosis in human MGC803 cells assessed as nuclear shrinkage at 0.25 to 1 uM after 12 hrs by Hoechst 33258 staining-based fluorescence microscopy", "type": "functional, cell-based", "how_it_was_run": "as §2"}, "MGC-803 [7]": {"tested_on": "MGC-803", "test": "Induction of apoptosis in human MGC803 cells assessed as nuclear fragmentation at 0.25 to 1 uM after 12 hrs by Hoechst 33258 staining-based fluorescence microscopy", "type": "functional, cell-based", "how_it_was_run": "as §2"}, "MGC-803 [8]": {"tested_on": "MGC-803", "test": "Cell cycle arrest in human MGC803 cells assessed as accumulation at G0/G1 phase at 0.5 uM after 24 hrs by propidium iodide staining-based flow cytometry", "type": "functional", "how_it_was_run": "as §1"}, "MGC-803 [9]": {"tested_on": "MGC-803", "test": "Induction of apoptosis in human MGC803 cells assessed as viable cells at 0.5 uM after 12 hrs by AnnexinV-FITC/propidium iodide staining-based flow cytometry (reference value: 91.9 %)", "type": "functional", "details": "MGC-803, 12 h, read-out: Activity"}, "MGC-803 [10]": {"tested_on": "MGC-803", "test": "Induction of apoptosis in human MGC803 cells assessed as late apoptotic cells at 0.25 uM after 12 hrs by AnnexinV-FITC/propidium iodide staining-based flow cytometry (reference value: 3.0 %)", "type": "functional"}, "SMMC-7721": {"tested_on": "SMMC-7721", "test": "Cytotoxicity against human SMMC7721 cells after 72 hrs by MTT assay", "type": "functional, cell-based", "details": "SMMC-7721, 72 h"}}, "note": "Active and inactive are the calls of the source. The calls are words filed in the database; no cut-off is given here."}
{"compound": "CC(C)NC(=O)N1CCN(C(=S)SCc2cn(Cc3ccc(F)cc3)nn2)CC1", "values": [{"measurement": "Activity", "setting": "MGC-803 [1]", "value": 46.86, "unit": "%"}, {"measurement": "Activity", "setting": "MGC-803 [2]", "value": "Active"}, {"measurement": "Activity", "setting": "MGC-803 [3]", "value": 0.8, "unit": "%"}, {"measurement": "Activity", "setting": "MGC-803 [4]", "value": "tde"}, {"measurement": "Activity", "setting": "MGC-803 [5]", "value": 20.84, "unit": "%"}, {"measurement": "Activity", "setting": "MGC-803 [6]", "value": "Active"}, {"measurement": "Activity", "setting": "MGC-803 [7]", "value": "Active"}, {"measurement": "Activity", "setting": "MGC-803 [8]", "value": 4.91, "unit": "%"}, {"measurement": "viability at 0.5 µM", "setting": "MGC-803 [9]", "value": 80.1, "unit": "%"}, {"measurement": "Activity", "setting": "MGC-803 [10]", "value": 2.2, "unit": "%"}, {"measurement": "IC50", "setting": "SMMC-7721", "value": 5.97, "unit": "µM"}]}
